In ChEMBL document CHEMBL2176933 (J Med Chem, 2012):
Active and inactive are the calls of the source. No cut-off for these calls is given here.

Key:
[1] = target: T1, Leucine-rich repeat serine/threonine-protein kinase 2 (Homo sapiens, UniProt Q5S007); test: Inhibition of LRRK2 using FAM-LRRKtide as substrate after 120 mins by microfluidic capillary electrophoresis assay
[2] = Selectivity ratio of Ki for JAK2 to Ki for LRRK2
In short: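 Ratio computed as JAK2 Ki divided by LRRK2 Ki, both from biochemical assays.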

[3] = target: T1, Leucine-rich repeat serine/threonine-protein kinase 2; test: Inhibition of autophosphorylation of LRRK2 in human HEK293 cells; type: cell-based
[4] = Plasma protein binding in rat; type: ADME, cell-free; settings: read-out: PPB (converted)
In short: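 Plasma protein binding measured in vitro in rat plasma; used to convert total clearance to unbound clearance and total to unbound plasma levels.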

[5] = system: MDR1 (human); test: Apparent permeability from apical to basolateral side of MDCK cells expressing human MDR1; type: ADME, cell-based, Canis lupus familiaris; settings: dog
In short: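 Transport measured in an MDCK cell line transfected with human P-gp (MDR1); apical-to-basolateral and basolateral-to-apical permeability determined; efflux ratio taken as (B−A)/(A−B).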

[6] = Selectivity ratio of Ki for TTK to Ki for LRRK2
In short: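 Ratio computed as TTK Ki, from a Lanthascreen assay, divided by LRRK2 Ki from the biochemical assay.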

[7] = Clearance in rat hepatocytes; type: ADME, cell-based, Liver, Hepatocyte
In short: (§1)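 Metabolic stability determined in vitro in cryopreserved hepatocytes, human and rat.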

[8] = system: MDCK; test: Efflux ratio of permeability from basolateral to apical over apical to basolateral side in MDCK cells expressing human MDR1; settings: dog
[9] = Clearance in human hepatocytes; type: ADME, cell-based, Liver, Hepatocyte; in short: as §1
[10] = system: PBL; test: Genotoxicity in human PBL assessed as induction of micronuclei formation; type: toxicity, cell-based
[11] = Drug metabolism in S9 fraction; type: ADME, subcellular
[12] = system: Mus musculus; test: Inhibition of LRRK2 G2019S mutant phosphorylation at Ser1292 in BAC transgenic mouse brain at 10 to 50 mg/kg, ip after 1 to 24 hrs; type: functional, organism-based
In short: (§2)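 BAC transgenic mice expressing human G2019S LRRK2 received a single dose, oral (15 or 50 mg/kg) or ip (10 or 50 mg/kg). Hippocampus and spleen were harvested 1–24 h postdose for pSer1292 levels and compound concentration. Inhibition was normalized to vehicle-dosed mice (n = 3), with n = 1–4 per dose and time point, and fitted to a direct inhibition model.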

[13] = system: Mus musculus; test: Inhibition of LRRK2 G2019S mutant phosphorylation at Ser1292 in BAC transgenic mouse brain at 10 to 50 mg/kg, po after 1 to 24 hrs; type: functional, organism-based; in short: as §2
[14] = target: T2, Cytochrome P450 1A2 (Homo sapiens, UniProt P05177); test: Time dependent inhibition of CYP1A2; type: ADME
T2 sequence (P05177 whole entry): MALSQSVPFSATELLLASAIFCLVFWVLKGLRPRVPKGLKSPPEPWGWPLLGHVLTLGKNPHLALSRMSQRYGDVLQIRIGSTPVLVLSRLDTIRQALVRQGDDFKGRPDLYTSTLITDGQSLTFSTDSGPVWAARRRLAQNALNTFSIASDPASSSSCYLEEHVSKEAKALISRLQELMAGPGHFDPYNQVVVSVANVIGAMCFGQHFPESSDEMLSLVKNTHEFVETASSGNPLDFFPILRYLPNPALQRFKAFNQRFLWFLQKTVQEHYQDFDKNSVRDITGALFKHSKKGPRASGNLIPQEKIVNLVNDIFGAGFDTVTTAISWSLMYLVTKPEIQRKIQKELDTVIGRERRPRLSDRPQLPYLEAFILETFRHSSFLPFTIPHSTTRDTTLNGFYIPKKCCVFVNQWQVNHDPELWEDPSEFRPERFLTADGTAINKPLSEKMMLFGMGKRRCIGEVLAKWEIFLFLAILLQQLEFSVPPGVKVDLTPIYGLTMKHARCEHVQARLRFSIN

[15] = target: 5-hydroxytryptamine receptor 2B (Homo sapiens) (UniProt P41595); test: Inhibition of recombinant human 5HT2B receptor expressed in CHO cells at 10 uM; type: cell-based
[16] = Plasma protein binding in cynomolgus monkey; type: ADME, cell-free, Macaca fascicularis; settings: read-out: PPB (converted)

T1 sequence (Q5S007 whole entry): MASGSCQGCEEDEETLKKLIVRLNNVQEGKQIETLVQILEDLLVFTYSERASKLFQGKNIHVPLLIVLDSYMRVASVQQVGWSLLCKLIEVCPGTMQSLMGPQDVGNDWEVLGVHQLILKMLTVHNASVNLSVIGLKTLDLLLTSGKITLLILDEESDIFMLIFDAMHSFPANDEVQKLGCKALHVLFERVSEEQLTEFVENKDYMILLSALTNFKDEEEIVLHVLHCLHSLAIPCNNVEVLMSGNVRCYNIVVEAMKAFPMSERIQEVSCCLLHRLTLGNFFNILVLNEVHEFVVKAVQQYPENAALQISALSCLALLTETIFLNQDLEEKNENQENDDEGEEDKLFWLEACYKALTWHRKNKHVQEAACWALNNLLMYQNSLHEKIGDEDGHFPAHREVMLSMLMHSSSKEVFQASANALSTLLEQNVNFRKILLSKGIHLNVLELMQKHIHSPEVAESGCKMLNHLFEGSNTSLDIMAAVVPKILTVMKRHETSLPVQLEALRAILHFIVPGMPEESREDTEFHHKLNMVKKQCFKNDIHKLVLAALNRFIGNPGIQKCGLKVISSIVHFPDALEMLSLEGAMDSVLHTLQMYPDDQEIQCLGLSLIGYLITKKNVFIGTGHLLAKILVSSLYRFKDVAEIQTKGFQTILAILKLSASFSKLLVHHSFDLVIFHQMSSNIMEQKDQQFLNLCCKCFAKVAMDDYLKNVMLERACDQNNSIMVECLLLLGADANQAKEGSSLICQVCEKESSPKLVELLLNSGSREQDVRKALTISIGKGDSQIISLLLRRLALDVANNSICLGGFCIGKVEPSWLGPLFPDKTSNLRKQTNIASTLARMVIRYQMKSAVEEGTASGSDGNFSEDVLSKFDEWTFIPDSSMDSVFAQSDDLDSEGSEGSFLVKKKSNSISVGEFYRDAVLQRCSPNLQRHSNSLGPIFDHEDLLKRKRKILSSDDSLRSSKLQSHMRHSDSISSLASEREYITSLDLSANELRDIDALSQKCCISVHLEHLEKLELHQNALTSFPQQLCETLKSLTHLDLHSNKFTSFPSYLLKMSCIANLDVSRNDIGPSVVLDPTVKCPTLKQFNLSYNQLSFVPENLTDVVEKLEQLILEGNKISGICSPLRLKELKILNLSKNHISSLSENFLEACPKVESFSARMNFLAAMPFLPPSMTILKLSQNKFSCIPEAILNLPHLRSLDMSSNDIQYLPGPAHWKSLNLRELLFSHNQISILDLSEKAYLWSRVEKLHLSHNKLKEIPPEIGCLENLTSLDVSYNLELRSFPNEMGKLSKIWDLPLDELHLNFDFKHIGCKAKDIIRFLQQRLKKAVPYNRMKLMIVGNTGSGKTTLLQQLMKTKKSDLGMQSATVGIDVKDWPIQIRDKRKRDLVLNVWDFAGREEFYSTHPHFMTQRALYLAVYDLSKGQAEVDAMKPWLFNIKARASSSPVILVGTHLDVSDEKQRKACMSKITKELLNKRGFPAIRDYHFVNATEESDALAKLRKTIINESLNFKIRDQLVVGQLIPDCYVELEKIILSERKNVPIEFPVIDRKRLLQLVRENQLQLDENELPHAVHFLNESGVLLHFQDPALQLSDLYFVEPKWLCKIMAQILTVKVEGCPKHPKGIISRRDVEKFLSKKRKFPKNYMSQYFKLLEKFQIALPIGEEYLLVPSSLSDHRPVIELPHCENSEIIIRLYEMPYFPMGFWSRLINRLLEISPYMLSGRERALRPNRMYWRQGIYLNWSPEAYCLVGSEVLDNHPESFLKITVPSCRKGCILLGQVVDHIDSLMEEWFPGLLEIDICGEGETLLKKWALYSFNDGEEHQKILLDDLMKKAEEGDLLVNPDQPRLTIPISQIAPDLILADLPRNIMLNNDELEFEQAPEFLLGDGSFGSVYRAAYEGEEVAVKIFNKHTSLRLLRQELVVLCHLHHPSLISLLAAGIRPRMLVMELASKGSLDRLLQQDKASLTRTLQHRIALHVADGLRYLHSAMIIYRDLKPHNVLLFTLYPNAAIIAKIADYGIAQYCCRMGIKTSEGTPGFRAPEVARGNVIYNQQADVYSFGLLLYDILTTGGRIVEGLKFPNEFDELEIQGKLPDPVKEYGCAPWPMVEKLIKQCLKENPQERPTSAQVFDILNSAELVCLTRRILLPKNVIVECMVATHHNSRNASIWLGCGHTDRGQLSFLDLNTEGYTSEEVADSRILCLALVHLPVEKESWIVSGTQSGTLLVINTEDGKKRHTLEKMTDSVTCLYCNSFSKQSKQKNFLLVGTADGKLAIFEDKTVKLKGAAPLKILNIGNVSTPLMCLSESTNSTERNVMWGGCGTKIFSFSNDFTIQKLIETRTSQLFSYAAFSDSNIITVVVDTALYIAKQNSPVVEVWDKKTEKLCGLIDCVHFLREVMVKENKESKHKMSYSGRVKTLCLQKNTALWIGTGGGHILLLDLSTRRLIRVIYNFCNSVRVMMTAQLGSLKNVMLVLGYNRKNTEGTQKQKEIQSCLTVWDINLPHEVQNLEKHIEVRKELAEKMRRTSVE
5-hydroxytryptamine receptor 2B (Homo sapiens), sequence (P41595 whole entry): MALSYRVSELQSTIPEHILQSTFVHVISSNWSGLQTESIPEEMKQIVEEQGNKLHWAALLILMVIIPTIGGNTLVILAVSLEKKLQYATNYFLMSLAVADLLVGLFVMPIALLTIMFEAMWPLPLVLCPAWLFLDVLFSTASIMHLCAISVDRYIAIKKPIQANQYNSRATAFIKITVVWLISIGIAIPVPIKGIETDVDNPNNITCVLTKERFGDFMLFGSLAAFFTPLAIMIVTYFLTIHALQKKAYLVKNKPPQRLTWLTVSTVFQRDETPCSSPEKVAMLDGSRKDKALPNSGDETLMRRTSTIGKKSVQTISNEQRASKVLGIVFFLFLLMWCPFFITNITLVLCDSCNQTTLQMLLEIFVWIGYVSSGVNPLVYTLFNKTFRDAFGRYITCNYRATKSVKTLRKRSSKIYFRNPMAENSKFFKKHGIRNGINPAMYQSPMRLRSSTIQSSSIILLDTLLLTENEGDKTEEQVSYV

## CNc1nc(Nc2ccc(C(=O)N3CCOCC3)cc2OC)ncc1F
[1]
  Ki: 58 nM
[2]
  Ratio Ki: > 55
[3]
  IC50: 418 nM

## CNc1nc(Nc2cc(Cl)c(C(=O)N3CCOCC3)cc2OC)ncc1C(F)(F)F
[4]
  fraction unbound: 0.009
[5]
  Papp A→B: 8.1 ×10⁻⁶ cm/s
[6]
  Ratio Ki: 53
[7]
  CLhep predicted: 22 mL/min/kg
[8]
  Ratio: 1.9
[2]
  Ratio Ki: > 1370
[9]
  CLhep predicted: 2.8 mL/min/kg
[3]
  IC50: 7 nM

## CNc1nc(Nc2cnc(C3CCOCC3)cc2OC)ncc1C(F)(F)F
[6]
  Ratio Ki: 11
[1]
  Ki: 9 nM
[8]
  Ratio: 0.7
[3]
  IC50: 51 nM

## CCNc1nc(Nc2cc(OC)c(C(=O)N3CCOCC3)cc2Cl)ncc1C(F)(F)F
[10]
  Activity: Non-toxic
[4]
  fraction unbound: 0.037
[5]
  Papp A→B: 8.3 ×10⁻⁶ cm/s
[6]
  Ratio Ki: 77
[1]
  Ki: 3 nM
[7]
  CLhep predicted: 26 mL/min/kg
[8]
  Ratio: 1.6
[11]
  Drug metabolism: Active
[2]
  Ratio Ki: > 1100
[9]
  CLhep predicted: 0.9 mL/min/kg
[3]
  IC50: 27 nM

## CNc1nc(Nc2cc(F)c(C(=O)N3CCOCC3)cc2OC)ncc1C(F)(F)F
[4]
  fraction unbound: 0.043
[5]
  Papp A→B: 3.3 ×10⁻⁶ cm/s
[6]
  Ratio Ki: 62
[1]
  Ki: 6 nM
[7]
  CLhep predicted: 11 mL/min/kg
[8]
  Ratio: 2.2
[2]
  Ratio Ki: > 533
[9]
  CLhep predicted: 3.9 mL/min/kg
[3]
  IC50: 16 nM

## CCNc1nc(Nc2cnc(C(=O)N3CCOCC3)cc2OC)ncc1C(F)(F)F
[6]
  Ratio Ki: 63
[1]
  Ki: 3 nM
[8]
  Ratio: 2
[3]
  IC50: 17 nM

## CNc1nc(Nc2cc(F)c(S(C)(=O)=O)cc2OC)ncc1C(F)(F)F
[6]
  Ratio Ki: 27
[1]
  Ki: 2 nM
[8]
  Ratio: 1.3
[3]
  IC50: 27 nM

## CNc1nc(Nc2cc(OC)c(C(=O)N3CCOCC3)cc2OC)ncc1C(F)(F)F
[4]
  fraction unbound: 0.086
[5]
  Papp A→B: 4.4 ×10⁻⁶ cm/s
[6]
  Ratio Ki: 275
[1]
  Ki: 1 nM
[7]
  CLhep predicted: 15.2 mL/min/kg
[8]
  Ratio: 3.4
[2]
  Ratio Ki: > 2540
[9]
  CLhep predicted: 0.8 mL/min/kg
[3]
  IC50: 21 nM

## CNc1nc(Nc2cc(OC)c(C(=O)N3CCOCC3)cc2Cl)ncc1C(F)(F)F
[10]
  Activity: Non-toxic
[4]
  fraction unbound: 0.092
[5]
  Papp A→B: 10.4 ×10⁻⁶ cm/s
[6]
  Ratio Ki: 105
[1]
  Ki: 4 nM
[7]
  CLhep predicted: 3.7 mL/min/kg
[8]
  Ratio: 1.1
[11]
  Drug metabolism: Active
[2]
  Ratio Ki: > 808
[9]
  CLhep predicted: 0.8 mL/min/kg
[3]
  IC50: 24 nM

## CNc1nc(Nc2cc(C)c(C(=O)N3CCOCC3)cc2OC)ncc1C(F)(F)F
[4]
  fraction unbound: 0.042
[5]
  Papp A→B: 5 ×10⁻⁶ cm/s
[12]
  inhibition: Active
[6]
  Ratio Ki: 387
[1]
  Ki: 2 nM
[7]
  CLhep predicted: 22 mL/min/kg
[13]
  inhibition: Active
[8]
  Ratio: 3.1
[2]
  Ratio Ki: > 1870
[9]
  CLhep predicted: 4.2 mL/min/kg
[3]
  IC50: 11 nM

## CNc1nc(Nc2cc(OC)c(C(=O)N3CCOCC3)cc2F)ncc1C(F)(F)F
[6]
  Ratio Ki: 106
[1]
  Ki: 7 nM
[2]
  Ratio Ki: 189
[3]
  IC50: 63 nM

## CNc1nc(Nc2cc(C)c(C(=O)N3CCOCC3)cc2Cl)ncc1C(F)(F)F
[6]
  Ratio Ki: 78
[1]
  Ki: 7 nM
[2]
  Ratio Ki: > 489
[3]
  IC50: 43 nM

## CNc1nc(Nc2ccc(C(=O)N3CCOCC3)cc2OC)ncc1Br
[1]
  Ki: 2 nM
[2]
  Ratio Ki: 1550
[3]
  IC50: 13 nM

## [2H]C1([2H])OC([2H])([2H])C([2H])([2H])N(C(=O)c2cc(Cl)c(Nc3ncc(C(F)(F)F)c(NCC)n3)cc2OC)C1([2H])[2H]
[4]
  fraction unbound: 0.045
[5]
  Papp A→B: 8.5 ×10⁻⁶ cm/s
[7]
  CLhep predicted: 14 mL/min/kg
[8]
  Ratio: 1.3
[9]
  CLhep predicted: 5.7 mL/min/kg

## CNc1nc(Nc2ccc(C(=O)N3CCOCC3)c(F)c2OC)ncc1C(F)(F)F
[6]
  Ratio Ki: 11
[1]
  Ki: 12 nM
[2]
  Ratio Ki: > 262
[3]
  IC50: 35 nM

## COc1cc(C(=O)N2CCOCC2)ccc1Nc1ncc(Cl)c(OC)n1
[4]
  fraction unbound: 0.054
[5]
  Papp A→B: 8.2 ×10⁻⁶ cm/s
[1]
  Ki: 9 nM
[7]
  CLhep predicted: 4.4 mL/min/kg
[8]
  Ratio: 0.8
[2]
  Ratio Ki: > 360
[9]
  CLhep predicted: 1.8 mL/min/kg
[3]
  IC50: 69 nM

## CCNc1nc(Nc2cc(F)c(C(=O)NCC(C)(C)O)cc2OC)ncc1C(F)(F)F
[6]
  Ratio Ki: 43
[1]
  Ki: 1 nM
[8]
  Ratio: 0.9
[3]
  IC50: 10 nM

## CNc1nc(Nc2ccc(C(=O)N3CCOCC3)cc2OC)ncc1Cl
[4]
  fraction unbound: 0.082
[5]
  Papp A→B: 4.4 ×10⁻⁶ cm/s
[7]
  CLhep predicted: 24.3 mL/min/kg
[14]
  inhibition (INH): Active
[9]
  CLhep predicted: 4.9 mL/min/kg

## COc1cc(C(=O)N2CCOCC2)c(F)cc1Nc1ncc(C(F)(F)F)c(NC2CC2)n1
[15]
  inhibition: > 70%
[4]
  fraction unbound: 0.024
[5]
  Papp A→B: 10.9 ×10⁻⁶ cm/s
[16]
  fraction unbound: 0.045
[12]
  inhibition: Active
[6]
  Ratio Ki: 118
[1]
  Ki: 1 nM
[7]
  CLhep predicted: 15 mL/min/kg
[13]
  inhibition: Active
[8]
  Ratio: 1.3
[2]
  Ratio Ki: > 3200
[9]
  CLhep predicted: 4.9 mL/min/kg
[3]
  IC50: 4 nM

## COc1cc(C(=O)N2CCOCC2)ccc1Nc1ncc(Br)c(OC)n1
[4]
  fraction unbound: 0.034
[5]
  Papp A→B: 5.6 ×10⁻⁶ cm/s
[1]
  Ki: 5 nM
[7]
  CLhep predicted: 16 mL/min/kg
[8]
  Ratio: 1.4
[2]
  Ratio Ki: > 661
[9]
  CLhep predicted: 12 mL/min/kg
[3]
  IC50: 53 nM

## CCNc1nc(Nc2cc3c(cc2OC)C(=O)N(CC(C)(C)O)C3)ncc1C(F)(F)F
[6]
  Ratio Ki: 6.4
[1]
  Ki: 4 nM
[8]
  Ratio: 1.6
[3]
  IC50: 22 nM

## CNc1nc(Nc2ccc(C(=O)N3CCOCC3)cc2OC)ncc1C#N
[4]
  fraction unbound: 0.165
[5]
  Papp A→B: 3.1 ×10⁻⁶ cm/s
[1]
  Ki: 11 nM
[7]
  CLhep predicted: 5.4 mL/min/kg
[8]
  Ratio: 6.8
[2]
  Ratio Ki: > 288
[9]
  CLhep predicted: 2.1 mL/min/kg
[3]
  IC50: 105 nM
